Assay results reported in PMC6322912 (Biochemistry, 2018).
pIC50: −log10 of the molar value.

Key:
SAMHD1 [1] = target: T1, SAMHD1 (Homo sapiens, UniProt Q9Y3Z3); experiment: Dose–response SAMHD1 dNTPase assay; type: biochemical; details: for inhibition at 500 µM: read-out: SAMHD1 inhibition in dose–response dNTPase assays
SAMHD1 [2] = target: T1, SAMHD1; experiment: b4NPP–SAMHD1 HTS; type: biochemical; details: increasing concentrations of dGTP; normalized to no dGTP
In short: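 Recombinant SAMHD1 was expressed in E. coli BL21* as an MBP fusion, tag-cleaved, and purified by heparin and size-exclusion chromatography. Nucleotide was added, then 2 mM final b4NPP. A410 was read over 45 min; rates came from 0–20 min slopes, with no-enzyme baseline.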

T1 sequence (Q9Y3Z3 whole entry): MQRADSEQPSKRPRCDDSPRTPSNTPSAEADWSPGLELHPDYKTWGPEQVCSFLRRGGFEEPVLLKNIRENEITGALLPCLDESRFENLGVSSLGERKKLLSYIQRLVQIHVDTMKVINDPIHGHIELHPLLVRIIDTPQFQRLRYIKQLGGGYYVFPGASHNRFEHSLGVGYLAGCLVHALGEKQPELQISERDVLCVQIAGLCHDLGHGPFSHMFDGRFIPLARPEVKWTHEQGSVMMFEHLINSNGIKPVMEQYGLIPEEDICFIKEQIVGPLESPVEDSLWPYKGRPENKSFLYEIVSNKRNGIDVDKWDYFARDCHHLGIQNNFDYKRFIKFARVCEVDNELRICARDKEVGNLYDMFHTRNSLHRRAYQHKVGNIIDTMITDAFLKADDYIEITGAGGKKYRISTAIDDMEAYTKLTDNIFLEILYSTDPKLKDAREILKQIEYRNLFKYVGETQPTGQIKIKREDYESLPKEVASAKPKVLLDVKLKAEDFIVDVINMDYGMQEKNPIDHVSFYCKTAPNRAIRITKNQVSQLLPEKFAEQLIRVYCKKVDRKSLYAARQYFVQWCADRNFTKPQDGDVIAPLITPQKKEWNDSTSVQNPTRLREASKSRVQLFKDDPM

Row | Structure (SMILES) | pIC50 (SAMHD1 [1]) | also measured
1 | CC[C@H](c1ccc(O)cc1)[C@@H](CC)c1ccc(O)cc1 [Hexestrol] | > 3.60 | –
2 | CN1C[C@H](C(=O)N[C@]2(C)O[C@@]3(O)[C@@H]4CCCN4C(=O)[C@H](Cc4ccccc4)N3C2=O)C=C2c3cccc4[nH]cc(c34)C[C@H]21 [Ergotamine] | > 3.60 | –
3 | COC(=O)c1ccc(O)c2nc3c(C=O)c(O)cc(O)c3nc12 [Lomofungin] | > 3.60 | –
4 | CC(C)(O)c1ccccc1CC[C@@H](SCC1(CC(=O)O)CC1)c1cccc(/C=C/c2ccc3ccc(Cl)cc3n2)c1 [Montelukast] | > 3.60 | –
5 | Nc1nc2c(ncn2CCC(CO)CO)c(=O)[nH]1 [Penciclovir] | – | inhibition at 500 µM (SAMHD1 [1]): ~25%
6 | Nc1nc2c(ncn2[C@H]2C[C@H](O)[C@@H](COP(O)(=S)OP(=O)(O)OP(=O)(O)O)O2)c(=O)[nH]1 (stereo partly drawn) [dGTPαS, deoxyguanosine triphosphate α S] | – | Inhibition of preactivated SAMHD1 dCTPase activity (SAMHD1 [1]; 150 μM dCTP substrate, tetramer preformed with 10 μM GTP and 25 μM dATPαS): inhibition
7 | CC1=C(/C=C/C(C)=C/C=C/C(C)=C/C(=O)O)C(C)(C)CCC1 [retinoic acid] | > 3.60 | –
8 | N[C@@H](Cc1cc(I)c(Oc2cc(I)c(O)c(I)c2)c(I)c1)C(=O)O [L-Thyroxine] | > 3.60 | –
9 | CCCCCOC(=O)Nc1nc(=O)n([C@@H]2O[C@H](C)[C@@H](O)[C@H]2O)cc1F [Capecitabine] | – | inhibition at 500 µM (SAMHD1 [1]): ~25%
10 | Nc1nc2c(ncn2[C@H]2C[C@H](O)[C@@H](COP(=O)(O)OP(=O)(O)OP(=O)(O)O)O2)c(=O)[nH]1 [dGTP] | – | Inhibition of SAMHD1-mediated b4NPP hydrolysis (SAMHD1 [2]): completely inhibited
11 | Nc1cc(-c2ccncc2)c[nH]c1=O [Amrinone] | > 3.60 | –
12 | CC1=C(CC(=O)O)c2cc(F)ccc2/C1=C\c1ccc([S+](C)[O-])cc1 (stereo not shown) [Sulindac] | > 3.60 | –
13 | CC(=O)CCCCn1c(=O)c2c(ncn2C)n(C)c1=O [Pentoxifylline] | – | inhibition at 500 µM (SAMHD1 [1]): ~25%
